Experimental data: ChEMBL document CHEMBL1142924, “N(6)-[(hetero)aryl/(cyclo)alkyl-carbamoyl-methoxy-phenyl]-(2-chloro)-5'-N-ethylcarboxamido-adenosines: the first example of adenosine-related structures with potent agonist activity at the human A(2B) adenosine receptor” (Bioorg Med Chem, 2007)

What was measured:
[1] = target: T1, Adenosine receptor A1 (Homo sapiens, UniProt P30542); assay: Displacement of [3H]CHA from human adenosine A1 receptor expressed in CHO cells; type: cell-based
T1 sequence (P30542 whole entry): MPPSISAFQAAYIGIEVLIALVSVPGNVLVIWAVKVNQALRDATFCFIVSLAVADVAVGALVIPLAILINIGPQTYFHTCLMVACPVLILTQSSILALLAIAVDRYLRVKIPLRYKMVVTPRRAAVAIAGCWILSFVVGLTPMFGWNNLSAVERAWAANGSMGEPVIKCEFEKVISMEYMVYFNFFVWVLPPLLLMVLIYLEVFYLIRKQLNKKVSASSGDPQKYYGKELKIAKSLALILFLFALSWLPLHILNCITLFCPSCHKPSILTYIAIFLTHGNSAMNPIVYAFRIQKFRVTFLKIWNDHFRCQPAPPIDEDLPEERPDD
Method in brief: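 Human A1 in CHO cell membranes, pretreated with adenosine deaminase 2 IU/mL for 30 min at 37 °C. 50 µg protein per assay incubated with 1 nM [³H]CHA and 6–8 agonist concentrations in 50 mM Tris-HCl pH 7.4 for 150 min at 25 °C. Nonspecific binding defined by 10 µM CHA. Separated by GF/B filtration, counted by scintillation. Ki from IC50 via Cheng–Prusoff.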

[2] = target: T2, Adenosine receptor A2b (Homo sapiens, UniProt P29275); assay: Agonist activity at human adenosine A2B receptor expressed in CHO cells assessed as stimulation of cAMP production; type: functional, cell-based
T2 sequence (P29275 whole entry): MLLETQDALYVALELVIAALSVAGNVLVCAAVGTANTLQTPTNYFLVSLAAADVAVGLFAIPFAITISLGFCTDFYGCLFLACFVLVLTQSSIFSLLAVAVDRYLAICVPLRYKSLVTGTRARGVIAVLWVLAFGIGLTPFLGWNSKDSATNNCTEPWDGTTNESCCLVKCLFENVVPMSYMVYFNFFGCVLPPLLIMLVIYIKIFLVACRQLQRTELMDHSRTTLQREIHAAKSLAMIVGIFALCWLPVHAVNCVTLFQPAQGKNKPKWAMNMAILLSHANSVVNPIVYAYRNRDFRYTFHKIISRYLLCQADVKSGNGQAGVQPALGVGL
Method in brief: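 CHO cells stably expressing human A2B, grown in DMEM/F12 with 10% serum and G418, trypsinized and pelleted. 1 × 10⁶ cells/assay preincubated 10 min at 37 °C with adenosine deaminase 2 IU/mL and Ro 20-1724. Ligands at 1 nM–10 µM added for 5 min, stopped with cold 6% TCA, ether-extracted. cAMP read by [³H]cAMP competition protein binding. EC50 from sigmoid non-linear regression; 3–4 experiments in duplicate.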

[3] = target: Adenosine receptor A2a (Homo sapiens, UniProt P29274); assay: Displacement of [3H]CGS-21680 from human adenosine A2A receptor expressed in CHO cells; type: cell-based; set-up: concentration or dose not given beside the values
Chain of Adenosine receptor A2a (P29274 whole entry): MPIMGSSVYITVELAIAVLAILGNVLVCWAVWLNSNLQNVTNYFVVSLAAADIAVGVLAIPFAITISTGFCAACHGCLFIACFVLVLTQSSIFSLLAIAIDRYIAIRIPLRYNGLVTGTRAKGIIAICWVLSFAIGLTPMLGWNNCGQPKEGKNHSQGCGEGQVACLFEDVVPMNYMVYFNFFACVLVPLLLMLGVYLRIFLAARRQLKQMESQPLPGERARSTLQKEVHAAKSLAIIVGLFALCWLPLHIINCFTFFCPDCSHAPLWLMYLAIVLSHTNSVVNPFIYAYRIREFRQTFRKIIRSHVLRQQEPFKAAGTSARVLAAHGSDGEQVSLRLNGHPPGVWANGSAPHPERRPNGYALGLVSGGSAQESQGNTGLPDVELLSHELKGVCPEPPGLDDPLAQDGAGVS

[4] = target: T3, Adenosine receptor A3 (Homo sapiens, UniProt P0DMS8); assay: Displacement of [125I]ABMECA from human adenosine A3 receptor expressed in CHO cells
T3 sequence (P0DMS8 whole entry): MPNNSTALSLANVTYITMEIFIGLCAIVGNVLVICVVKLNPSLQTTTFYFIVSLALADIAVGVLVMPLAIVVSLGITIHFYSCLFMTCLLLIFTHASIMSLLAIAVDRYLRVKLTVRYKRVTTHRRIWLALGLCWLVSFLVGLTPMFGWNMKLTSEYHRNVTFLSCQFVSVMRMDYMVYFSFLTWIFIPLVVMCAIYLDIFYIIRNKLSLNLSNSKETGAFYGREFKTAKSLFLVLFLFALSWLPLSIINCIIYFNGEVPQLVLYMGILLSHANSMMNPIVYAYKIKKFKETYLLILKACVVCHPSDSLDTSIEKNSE

CCNC(=O)[C@H]1O[C@@H](n2cnc3c(Nc4ccc(OCC(=O)Nc5ccncc5)cc4)ncnc32)[C@H](O)[C@@H]1O
Ki [1]: 11.2 nM | EC50 [2]: 32.3 nM | Activity [3]: 37% | Ki [3]: > 1000 nM | Ki [4]: 42.3 nM

CCNC(=O)[C@H]1O[C@@H](n2cnc3c(Nc4ccc(OCC(=O)Nc5ccccc5)cc4)ncnc32)[C@H](O)[C@@H]1O
Ki [1]: 8.5 nM | EC50 [2]: 7.3 nM | Activity [3]: 45% | Ki [3]: > 1000 nM | Ki [4]: 38.4 nM

CCNC(=O)[C@H]1O[C@@H](n2cnc3c(Nc4ccc(OCC(=O)Nc5ccc6c(c5)OCO6)cc4)ncnc32)[C@H](O)[C@@H]1O
Ki [1]: 8.4 nM | EC50 [2]: 35.5 nM | Activity [3]: 5% | Ki [3]: > 1000 nM | Ki [4]: 81.4 nM

CCNC(=O)[C@H]1O[C@@H](n2cnc3c(Nc4ccc(OCC(=O)Nc5ccc(OC)c(OC)c5)cc4)ncnc32)[C@H](O)[C@@H]1O
Ki [1]: 7.7 nM | EC50 [2]: 45.4 nM | Activity [3]: 30% | Ki [3]: > 1000 nM | Ki [4]: 53.2 nM

CCNC(=O)[C@H]1O[C@@H](n2cnc3c(Nc4ccc(OCC(=O)NC5CCCCC5)cc4)ncnc32)[C@H](O)[C@@H]1O
Ki [1]: 16.2 nM | EC50 [2]: 315 nM | Activity [3]: 40% | Ki [3]: > 1000 nM | Ki [4]: 72.5 nM

CCNC(=O)[C@H]1O[C@@H](n2cnc3c(Nc4ccc(OCC(=O)NCc5ccccc5)cc4)ncnc32)[C@H](O)[C@@H]1O
Ki [1]: 20.4 nM | EC50 [2]: 150 nM | Activity [3]: 49% | Ki [3]: > 1000 nM | Ki [4]: 82.7 nM

CCNC(=O)[C@H]1O[C@@H](n2cnc3c(Nc4ccc(OCC(=O)NCc5ccc(OC)cc5)cc4)ncnc32)[C@H](O)[C@@H]1O
Ki [1]: 28.3 nM | EC50 [2]: 240 nM | Activity [3]: 1% | Ki [3]: > 1000 nM | Ki [4]: 65.4 nM

CCNC(=O)[C@H]1O[C@@H](n2cnc3c(Nc4ccc(OCC(=O)Nc5ccc(N6CCOCC6)cc5)cc4)ncnc32)[C@H](O)[C@@H]1O
Ki [1]: 77.5 nM | EC50 [2]: 300 nM | Activity [3]: 1% | Ki [3]: > 1000 nM | Ki [4]: 320 nM

CCNC(=O)[C@H]1O[C@@H](n2cnc3c(Nc4ccc(OCC(=O)Nc5ccc(F)cc5)cc4)ncnc32)[C@H](O)[C@@H]1O
Ki [1]: 2.3 nM | EC50 [2]: 15.2 nM | Activity [3]: 48% | Ki [3]: > 1000 nM | Ki [4]: 72.3 nM

CCNC(=O)[C@H]1O[C@@H](n2cnc3c(Nc4ccc(OCC(=O)Nc5ccc(OC)cc5)cc4)nc(Cl)nc32)[C@H](O)[C@@H]1O
Ki [1]: 50.4 nM | EC50 [2]: 360 nM | Activity [3]: 27% | Ki [3]: > 1000 nM | Ki [4]: 101 nM

CCNC(=O)[C@H]1O[C@@H](n2cnc3c(Nc4ccc(OCC(=O)Nc5ccc(C(C)(C)C)cc5)cc4)ncnc32)[C@H](O)[C@@H]1O
Ki [1]: 18.6 nM | EC50 [2]: 16.4 nM | Activity [3]: 1% | Ki [3]: > 1000 nM | Ki [4]: 40.2 nM

CCNC(=O)[C@H]1O[C@@H](n2cnc3c(Nc4ccc(OCC(=O)Nc5ccc(Cl)cc5)cc4)ncnc32)[C@H](O)[C@@H]1O
Ki [1]: 3.1 nM | EC50 [2]: 12.3 nM | Activity [3]: 35% | Ki [3]: > 1000 nM | Ki [4]: 34.2 nM

CCNC(=O)[C@H]1O[C@@H](n2cnc3c(Nc4ccc(OCC(=O)NC5CCCCC5)cc4)nc(Cl)nc32)[C@H](O)[C@@H]1O
Ki [1]: 30.8 nM | EC50 [2]: 302 nM | Activity [3]: 46% | Ki [3]: > 1000 nM | Ki [4]: 95.8 nM

CCNC(=O)[C@H]1O[C@@H](n2cnc3c(Nc4ccc(OCC(=O)Nc5ccc(Br)cc5)cc4)ncnc32)[C@H](O)[C@@H]1O
Ki [1]: 3.5 nM | EC50 [2]: 10.5 nM | Activity [3]: 26% | Ki [3]: > 1000 nM | Ki [4]: 36.4 nM

CCNC(=O)[C@H]1O[C@@H](n2cnc3c(Nc4ccc(OCC(=O)NCc5ccccc5)cc4)nc(Cl)nc32)[C@H](O)[C@@H]1O
Ki [1]: 22.6 nM | EC50 [2]: 175 nM | Activity [3]: 49% | Ki [3]: > 1000 nM | Ki [4]: 75.7 nM

CCNC(=O)[C@H]1O[C@@H](n2cnc3c(Nc4ccc(OCC(=O)Nc5ccc(OC)cc5)cc4)ncnc32)[C@H](O)[C@@H]1O
Ki [1]: 4.7 nM | EC50 [2]: 32.4 nM | Activity [3]: 42% | Ki [3]: > 1000 nM | Ki [4]: 25.3 nM

CCNC(=O)[C@H]1O[C@@H](n2cnc3c(Nc4ccc(OCC(=O)Nc5ccc(I)cc5)cc4)ncnc32)[C@H](O)[C@@H]1O
Ki [1]: 5.2 nM | EC50 [2]: 30.2 nM | Activity [3]: 28% | Ki [3]: > 1000 nM | Ki [4]: 85.2 nM

CCNC(=O)[C@H]1O[C@@H](n2cnc3c(Nc4ccc(OCC(=O)Nc5cc(OC)cc(OC)c5)cc4)ncnc32)[C@H](O)[C@@H]1O
Ki [1]: 15.3 nM | EC50 [2]: 53.6 nM | Activity [3]: 13% | Ki [3]: > 1000 nM | Ki [4]: 78.6 nM

CCNC(=O)[C@H]1O[C@@H](n2cnc3c(Nc4ccc(OCC(=O)Nc5ccccc5C(F)(F)F)cc4)ncnc32)[C@H](O)[C@@H]1O
Ki [1]: 31.6 nM | EC50 [2]: 107 nM | Activity [3]: 1% | Ki [3]: > 1000 nM | Ki [4]: 115 nM

CCNC(=O)[C@H]1O[C@@H](n2cnc3c(Nc4ccc(OCC(=O)Nc5ccccc5)cc4)nc(Cl)nc32)[C@H](O)[C@@H]1O
Ki [1]: 30.5 nM | EC50 [2]: 42.6 nM | Activity [3]: 36% | Ki [3]: > 1000 nM | Ki [4]: 107 nM
